# ChEMBL document CHEMBL4390650, “Design, synthesis and biological evaluation of 2-(phenoxymethyl)-5-phenyl-1,3,4-oxadiazole derivatives as anti-breast cancer agents” (Eur J Med Chem, 2019)
# Calls of active or inactive are those of the source. The calls are words filed in the database; no cut-off is given here.
# Tests used:
# MCF7 = assay: Cytotoxicity against human MCF7 cells assessed as reduction in cell viability incubated for 48 hrs by MTT assay; assay type: functional, cell-based; conditions: for IC50: MCF7, 48 h
# Summary of the method: (§1)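 Cells came from NCCS Pune and were grown in DMEM with 10% FBS at 37°C, 5% CO2, then trypsinized at 70-80% confluence. About 5,000 cells/well were seeded and allowed 24 h to recover. Compounds in DMSO, up to 100 μM, were added for 48 h against DMSO-only controls. The medium was then changed and MTT (5 mg/ml stock) added for 4 h. Formazan was dissolved in DMSO and read at 560 nm. Values are mean ± SD of three independent experiments in triplicate.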
# MDA-MB-453 [1] = assay: Cytotoxicity against human MDA-MB-453 cells assessed as reduction in cell viability incubated for 48 hrs by MTT assay; assay type: functional, cell-based; conditions: for IC50: MDA-MB-453, 48 h; summary of the method: as §1
# MCF-10A = assay: Cytotoxicity against human MCF10A cells assessed as reduction in cell viability incubated for 48 hrs by MTT assay; assay type: cell-based; summary of the method: as §1
# MDA-MB-453 [2] = assay: Induction of morphological changes in human MDA-MB-453 cell assessed as induction of protrusion elongation at 10 uM incubated for 48 hrs by acridine orange and ethidium bromide staining based inverted fluorescent microscopy; assay type: functional
# Summary of the method: (§2)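 MDA-MB-453 cells were seeded at 5×10⁵/well and incubated overnight at 37°C, 5% CO2, then treated for 48 h. They were stained 5 min with a 1:1 acridine orange/ethidium bromide mix (each dye 100 μg/ml) and imaged immediately under an inverted fluorescence microscope. Scoring: live cells green, late apoptotic orange, necrotic red.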
# MDA-MB-453 [3] = assay: Induction of apoptosis in human MDA-MB-453 cells assessed as increase in SMAD7 protein expression at 10 uM incubated for 48 hrs by Western blot analysis; assay type: functional, cell-based
# Summary of the method: (§3)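 Western blot of treated MDA-MB-453 cells, with GAPDH as loading control.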
# MDA-MB-453 [4] = assay: Induction of necrosis in human MDA-MB-453 cells at 10 uM incubated for 48 hrs by acridine orange and ethidium bromide staining based inverted fluorescent microscopy; assay type: functional, cell-based; summary of the method: as §2
# [5] = biological target: DNA (cytosine-5)-methyltransferase 1 (Homo sapiens) (UniProt P26358); assay: Inhibition of DNMT1 (unknown origin) at 100 uM using cytosine-rich DNA substrate by ELISA relative to untreated control
# Sequence of DNA (cytosine-5)-methyltransferase 1 (Homo sapiens) (P26358 whole entry): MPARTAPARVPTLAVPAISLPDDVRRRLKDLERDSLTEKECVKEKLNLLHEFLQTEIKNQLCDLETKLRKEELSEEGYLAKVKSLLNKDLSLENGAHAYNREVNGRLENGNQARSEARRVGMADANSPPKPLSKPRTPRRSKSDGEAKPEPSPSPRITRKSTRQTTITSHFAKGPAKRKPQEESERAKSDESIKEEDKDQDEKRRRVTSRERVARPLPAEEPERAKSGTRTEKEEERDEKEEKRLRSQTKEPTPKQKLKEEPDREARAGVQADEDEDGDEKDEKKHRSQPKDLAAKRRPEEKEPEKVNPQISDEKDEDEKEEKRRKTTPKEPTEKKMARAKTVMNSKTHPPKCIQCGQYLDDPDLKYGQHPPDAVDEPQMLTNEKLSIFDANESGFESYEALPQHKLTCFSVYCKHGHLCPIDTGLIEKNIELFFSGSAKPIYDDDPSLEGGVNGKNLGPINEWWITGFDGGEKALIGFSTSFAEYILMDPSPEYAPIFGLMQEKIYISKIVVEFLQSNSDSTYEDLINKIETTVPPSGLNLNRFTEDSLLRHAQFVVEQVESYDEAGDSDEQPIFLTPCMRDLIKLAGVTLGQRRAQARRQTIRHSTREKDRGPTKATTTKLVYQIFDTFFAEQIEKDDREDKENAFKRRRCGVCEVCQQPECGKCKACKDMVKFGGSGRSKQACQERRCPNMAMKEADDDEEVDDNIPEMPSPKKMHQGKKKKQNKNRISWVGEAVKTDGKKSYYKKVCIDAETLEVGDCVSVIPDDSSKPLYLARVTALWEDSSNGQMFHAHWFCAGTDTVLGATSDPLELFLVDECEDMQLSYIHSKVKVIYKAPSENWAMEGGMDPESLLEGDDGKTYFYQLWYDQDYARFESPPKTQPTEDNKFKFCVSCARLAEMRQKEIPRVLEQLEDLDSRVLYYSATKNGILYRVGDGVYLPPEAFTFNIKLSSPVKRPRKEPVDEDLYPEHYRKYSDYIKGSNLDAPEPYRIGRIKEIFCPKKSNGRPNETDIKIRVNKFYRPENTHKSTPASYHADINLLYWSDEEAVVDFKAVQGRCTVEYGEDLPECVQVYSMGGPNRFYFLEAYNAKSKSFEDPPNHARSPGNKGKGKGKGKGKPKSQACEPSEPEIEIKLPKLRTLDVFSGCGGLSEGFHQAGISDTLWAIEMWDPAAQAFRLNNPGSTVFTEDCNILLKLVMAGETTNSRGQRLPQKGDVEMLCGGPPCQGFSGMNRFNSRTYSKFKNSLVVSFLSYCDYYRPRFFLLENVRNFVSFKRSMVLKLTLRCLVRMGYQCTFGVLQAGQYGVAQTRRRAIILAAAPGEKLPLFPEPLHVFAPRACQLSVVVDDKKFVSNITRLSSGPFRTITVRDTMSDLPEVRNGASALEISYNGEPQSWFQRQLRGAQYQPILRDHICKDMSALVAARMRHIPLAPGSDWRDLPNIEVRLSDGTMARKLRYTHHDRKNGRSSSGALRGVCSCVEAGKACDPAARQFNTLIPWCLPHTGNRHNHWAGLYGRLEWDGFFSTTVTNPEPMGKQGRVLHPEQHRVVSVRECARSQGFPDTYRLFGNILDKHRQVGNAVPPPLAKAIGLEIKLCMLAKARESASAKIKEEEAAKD
# Summary of the method: (§4)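 DNMT activity was measured with a commercial DNA methyltransferase activity/inhibition screening kit, following the manufacturer's instructions.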
# MDA-MB-453 [6] = assay: Induction of apoptosis in human MDA-MB-453 cells assessed as increase in p53 protein expression incubated for 48 hrs by Western blot analysis; assay type: functional, cell-based; summary of the method: as §3
# MDA-MB-453 [7] = assay: Induction of morphological changes in human MDA-MB-453 cell assessed as induction of chromatin condensation at 10 uM incubated for 48 hrs by acridine orange and ethidium bromide staining based inverted fluorescent microscopy; assay type: functional; summary of the method: as §2
# MDA-MB-453 [8] = assay: Induction of morphological changes in human MDA-MB-453 cell assessed as induction of cell membrane blebbing at 10 uM incubated for 48 hrs by acridine orange and ethidium bromide staining based inverted fluorescent microscopy; assay type: functional; summary of the method: as §2
# [9] = biological target: DNA (cytosine-5)-methyltransferase 3B (Homo sapiens) (UniProt Q9UBC3); assay: Inhibition of DNMT3B (unknown origin) at 100 uM using cytosine-rich DNA substrate by ELISA relative to untreated control; summary of the method: as §4
# MDA-MB-453 [10] = assay: Induction of apoptosis in human MDA-MB-453 cells at 10 uM incubated for 48 hrs by acridine orange and ethidium bromide staining based inverted fluorescent microscopy; assay type: functional, cell-based; summary of the method: as §2
SMILES,IC50 (MCF7) [µM],IC50 (MDA-MB-453 [1]) [µM],IC50 (MCF-10A) [µM],other results
COc1cc(C#N)ccc1OCc1nnc(-c2ccc(Cl)cc2)o1,21.5,33.9,89.5,–
COc1ccc(-c2nnc(COc3ccc(-c4nnco4)cc3)o2)cc1,31.2,36.2,> 100,–
COc1cc(C#N)ccc1OCc1nnc(-c2ccc(F)cc2)o1,10.2,10.5,> 100,Activity (MCF7): Dose-dependent effect; Activity (MDA-MB-453 [1]): Dose-dependent effect; Activity (MDA-MB-453 [2]): Active; Activity (MDA-MB-453 [3]): Active; Activity (MDA-MB-453 [4]): Active; inhibition [5]: 10%; Activity (MDA-MB-453 [6]): Dose-dependent effect; Activity (MDA-MB-453 [7]): Active; Activity (MDA-MB-453 [8]): Active; inhibition [9]: 33%; Activity (MDA-MB-453 [10]): Active
COc1ccc(-c2nnc(COc3ccc(C#N)c(F)c3)o2)cc1,42.1,45.5,> 100,–
N#Cc1ccc(OCc2nnc(-c3ccc(Cl)cc3)o2)cc1F,48.3,> 50,> 100,–
c1ccc(-c2nnc(COc3ccc(-c4nnco4)cc3)o2)cc1,> 50,> 50,> 100,–
COc1cc(C#N)ccc1OCc1nnc(-c2ccccc2)o1,32.2,40.1,> 100,–
Clc1ccc(-c2nnc(COc3ccc(-c4nnco4)cc3)o2)cc1,45.2,> 50,> 100,–
N#Cc1ccc(OCc2nnc(-c3ccc(F)cc3)o2)cc1F,20.4,25.1,84.2,–
N#Cc1ccc(OCc2nnc(-c3ccccc3)o2)cc1F,> 50,> 50,> 100,–
Cc1ccc(-c2nnc(COc3ccc(C#N)c(F)c3)o2)cc1,> 50,> 50,> 100,–
Cc1ccc(NC(=O)c2ccc(CN3CCN(C)CC3)cc2)cc1Nc1nccc(-c2cccnc2)n1 [IMATINIB],–,12.8,> 100,–
Fc1ccc(-c2nnc(COc3ccc(-c4nnco4)cc3)o2)cc1,35.6,38.2,> 100,–
Cc1ccc(-c2nnc(COc3ccc(-c4nnco4)cc3)o2)cc1,> 50,> 50,> 100,–
COc1ccc(-c2nnc(COc3ccc(C#N)cc3OC)o2)cc1,11.1,13,> 100,–
COc1cc(C#N)ccc1OCc1nnc(-c2ccc(C)cc2)o1,27.1,38.4,> 100,–
